From ChEMBL document CHEMBL1926518, “Synthesis of macrolones with central piperazine ring in the linker and its influence on antibacterial activity” (2011) come the findings set out here.

What all share (format): functional
Experiment [1] relates to Staphylococcus aureus. As to the kind of experiment: Antibacterial activity against inducible macrolide, licosamide and streptogramin-resistant Staphylococcus aureus 90256/97 by broth microdilution technique. The method, boiled down: (§1)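 MICs were determined by CLSI broth microdilution, with double dilutions of compound. Staphylococci were grown on Mueller–Hinton agar before testing. Results are given in µg/mL.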

For experiment [2], the system named is Streptococcus pneumoniae. The experiment is described as follows: Antibacterial activity against erythromycin-sensitive Streptococcus pneumoniae SP030 by broth microdilution technique. The essentials: (§2)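 Streptococcal MICs by CLSI broth microdilution with doubling dilutions, but with 5% horse serum in the medium in place of lysed blood. Before testing, strains were grown on Columbia agar with 5% sheep blood. Values reported in µg/mL.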
In general terms: In broth dilution the organism is exposed to a series of concentrations in liquid medium.

In experiment [3] the test system is Streptococcus pyogenes. As to the kind of experiment: Antibacterial activity against constitutive macrolide, licosamide and streptogramin-resistant Streptococcus pyogenes 166 GR-Micro by broth microdilution technique. The essentials: (§3)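 MICs were determined by CLSI broth microdilution, with double dilutions of compound. In the streptococcal medium, 5% horse serum replaced lysed blood. Streptococci were grown on Columbia agar with 5% sheep blood before testing. Results are given in µg/mL.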

In experiment [4] the test system is Staphylococcus aureus. As to the kind of experiment: Antibacterial activity against erythromycin-sensitive Staphylococcus aureus ATCC 13709 by broth microdilution technique. The essentials: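 MIC by broth microdilution per CLSI guidelines with doubling dilutions of compounds. Before testing, staphylococci were grown on Mueller–Hinton agar. Values reported in µg/mL.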

Experiment [5] has as its system Streptococcus pneumoniae. As to the kind of experiment: Antibacterial activity against inducible macrolide-resistant, constitutive licosamide and streptogramin-resistant Streptococcus pneumoniae 134 GR-Micro by broth microdilution technique. The method, boiled down: as §3
Experiment [6] has as its system Streptococcus pyogenes. As to the kind of experiment: Antibacterial activity against efflux-mediated macrolide-resistant Streptococcus pyogenes 3 Finland by broth microdilution technique. The essentials: as §3
The test system of experiment [7] is Streptococcus pneumoniae. The experiment is described as follows: Antibacterial activity against constitutive macrolide, licosamide and streptogramin-resistant Streptococcus pneumoniae 58 Spain by broth microdilution technique. The essentials:
as §3

For experiment [8], the system named is Streptococcus pneumoniae. As to the kind of experiment: Antibacterial activity against efflux-mediated macrolide-resistant Streptococcus pneumoniae Ci137 by broth microdilution technique. The method, boiled down:
as §3

The test system of experiment [9] is Streptococcus pyogenes. As to the kind of experiment: Antibacterial activity against erythromycin-sensitive Streptococcus pyogenes 3565 by broth microdilution technique. The essentials:
as §2

Experiment [10] deals with Moraxella catarrhalis. The experiment is described as follows: Antibacterial activity against Moraxella catarrhalis ATCC 23246 by broth microdilution technique. The essentials:
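MIC by broth microdilution per CLSI guidelines with doubling dilutions of compounds. Before testing, organisms were grown on Columbia agar with 5% sheep blood. Values reported in µg/mL.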

For experiment [11], the system named is Haemophilus influenzae. The experiment is described as follows: Antibacterial activity against Haemophilus influenzae ATCC 49247 by broth microdilution technique. The method, boiled down:
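MIC by broth microdilution per CLSI guidelines with doubling dilutions of compounds. Before testing, organisms were grown on Mueller-Hinton chocolate agar. Values reported in µg/mL.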

Experiment [12] deals with Staphylococcus aureus. As to the kind of experiment: Antibacterial activity against efflux-mediated macrolide-resistant Staphylococcus aureus PK1 by broth microdilution technique. The essentials: as §1
The subject of experiment [13] is Staphylococcus aureus. The experiment is described as follows: Antibacterial activity against constitutive macrolide, licosamide and streptogramin-resistant Staphylococcus aureus PK2 by broth microdilution technique. The method, boiled down:
as §1

Experiment [14] deals with Streptococcus pyogenes. The experiment is described as follows: Antibacterial activity against inducible macrolide, licosamide and streptogramin-resistant Streptococcus pyogenes Finland 11 by broth microdilution technique. The method, boiled down: as §3

Molecules are shown by their SMILES. In brackets after ≈: the same amount, converted by molar mass.

As for `CCOC(=O)c1cn(C2CC2)c2ccc(C#CCN3CCN(CCC(=O)O[C@H]4[C@H](C)O[C@@H](O[C@H]5[C@H](C)[C@@H](O[C@@H]6O[C@H](C)C[C@H](N(C)C)[C@H]6O)[C@](C)(O)C[C@@H](C)CN(C)[C@H](C)[C@@H](OC)[C@](C)(O)[C@@H](CC)OC(=O)[C@@H]5C)C[C@@]4(C)OC)CC3)cc2c1=O`, the MIC in experiment [1] is > 64 µg/mL; in experiment [2], ≤ 0.125 µg/mL; in [3] it was 32 µg/mL (≈ 26.7 µM); in experiment [4] it was 4 µg/mL (≈ 3.34 µM); in [5] it was 0.25 µg/mL (≈ 0.209 µM); in experiment [6] it was 0.5 µg/mL (≈ 0.418 µM). In addition, the MIC is 0.5 µg/mL (≈ 0.418 µM) in experiment [7]; ≤ 0.125 µg/mL in [8]; ≤ 0.125 µg/mL in [9]; 4 µg/mL (≈ 3.34 µM) in experiment [10]; 16 µg/mL (≈ 13.4 µM) in experiment [11]; 64 µg/mL (≈ 53.5 µM) in [12]. Besides, the MIC in experiment [13] is > 64 µg/mL; in [14] it was ≤ 0.125 µg/mL.
